# Source: PubChem BioAssay (several laboratories)
# TNAP act hiacc: TNAP (human) activation, high acceptor. P05186. purified TNAP, CDP-star luminescence, 1 M DEA, 30 min; hits give high values; 0 = EDTA background, 1 = DMSO-only activity. activation factor at 20 µM. 200,000 tested, under 10 active;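 active = activation factor at least 2 at 20 µM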
# Target sequence (P05186 whole entry, looked up): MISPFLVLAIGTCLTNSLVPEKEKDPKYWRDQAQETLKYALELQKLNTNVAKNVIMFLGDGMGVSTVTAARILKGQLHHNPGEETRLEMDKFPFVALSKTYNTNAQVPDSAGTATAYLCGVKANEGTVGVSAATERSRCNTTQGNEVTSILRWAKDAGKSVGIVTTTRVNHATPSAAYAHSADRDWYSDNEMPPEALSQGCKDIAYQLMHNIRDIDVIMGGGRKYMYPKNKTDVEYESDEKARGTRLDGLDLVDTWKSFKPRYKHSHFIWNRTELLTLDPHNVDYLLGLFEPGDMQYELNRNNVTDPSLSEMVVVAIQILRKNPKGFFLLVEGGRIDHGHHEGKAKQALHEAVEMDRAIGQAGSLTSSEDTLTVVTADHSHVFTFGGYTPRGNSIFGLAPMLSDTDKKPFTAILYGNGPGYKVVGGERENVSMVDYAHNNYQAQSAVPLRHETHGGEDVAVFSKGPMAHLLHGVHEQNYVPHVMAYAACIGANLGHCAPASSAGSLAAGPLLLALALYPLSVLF
#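 Assay system: human TNAP; Input: enzyme diluted 1/800 final; Reagent: CDP-star luminogenic substrate at 100 µM final; Timing: 30 min, room temperature; Signal: luminescence; Evaluation: TNAP activation factor scaled between EDTA and DMSO control wells.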
# TNAP inh no acc: blocks human TNAP activity with no phosphate acceptor present; purified TNAP, CDP-star luminescence, 30 min; actives 0.26% (n = 200,000); P05186; inhibition, % at 20 µM;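 active = tissue-nonspecific alkaline phosphatase inhibition above about 50% at 20 µM in the single-dose screen, limit read from the data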
# TNAP inh hi DEA: inhibitors of human TNAP at high phosphate acceptor concentration. P05186. AID 1135. actives 0.03% (n = 200,000). inhibition, % at 20 µM. purified TNAP, CDP-star luminescence, 1 M DEA;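 active = over 50% inhibition of tissue-nonspecific alkaline phosphatase at 20 µM in the single-dose screen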
# Lmaj promast: reduces viability of Leishmania major promastigotes; resazurin fluorescence viability; inhibition, % at 10 µM; actives 9% (n = 200,000); AID 1063; in the data active = inhibition above about 50%;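 note: promastigotes grown with compound for 44 hours at 28 °C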
# HCT116 bCat-KO: beta-catenin-lacking colon tumor cell growth suppression. HCT116 beta-catenin knockout viability, CellTiter-Glo, 60 h; hits give low values. viability, % at 10 µM. actives 1.5% (n = 140,000). AID 818;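 active = viability at or under a set limit, the compound median less 4 SD, cut at about 6% in these data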
# HCT116 PTEN-null: suppresses growth of cells with PTEN deletion; actives 1.2% (n = 140,000); HCT116 PTEN-null viability, CellTiter-Glo, 60 h; hits give low values; viability, % at 10 µM;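 active = viability at or below a set limit, 4 SD under the median of all tested compounds, cut at about 3.7% in these data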;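 note: PTEN knockout HCT116 line with beta catenin targeted HCT116 as companion control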
# A number is an active result; n = inactive; x = no result given. Rows were chosen to be rich in hits. Some 9.6% of all compounds tested hit in one or more screens of this group.
SMILES,TNAP act hiacc,TNAP inh no acc,TNAP inh hi DEA,Lmaj promast,HCT116 bCat-KO,HCT116 PTEN-null
CC(=O)OC[C@H]1O[C@@H](O/N=C/C[C@@H]2C=C[C@H](OC(C)=O)[C@@H](COC(C)=O)O2)[C@H](OC(C)=O)[C@@H](OC(C)=O)[C@@H]1OC(C)=O,n,n,n,n,n,n
Cc1ccc(SCCC(=O)NC2CC2)cc1,n,n,n,n,x,x
CN(C)CCNC(=O)/C=N/O,n,n,n,n,n,n
COc1ccc(NS(=O)(=O)c2cc(NC(=O)c3cnc(C)cn3)ccc2N2CCCCC2)cc1,n,n,n,n,n,n
CCCc1cc(C(=O)Nc2cccc(C(C)=O)c2)no1,n,n,n,n,n,n
Cc1cc(Cl)ccc1OCC(O)CN1C(C)CCCC1C (stereo unspecified),n,n,n,91,x,x
O=C(CCN1C(=O)c2ccc([N+](=O)[O-])cc2C1=O)Nc1cccc(O)c1,n,n,n,n,n,n
COc1ccc2c(=O)c3c(=O)n(Cc4ccco4)c(-c4ccc(C)cc4)nc3oc2c1,n,n,n,59,n,n
O=c1cnn(-c2ccc(Cl)cc2Cl)c(-c2ccccc2)c1,n,n,n,92,n,n
CC(C)OC(=O)COc1ccc(-c2ccccc2)cc1,n,n,n,n,n,n
Cc1nnc(SCc2c(Cl)cccc2[N+](=O)[O-])s1,n,n,n,80,x,x
COc1cc(/C=C(\C#N)c2nc3ccccc3[nH]2)cc(OC)c1O,n,n,n,n,x,x
Cc1cc(C(=O)NCC(=O)OCC(=O)NCCc2ccccc2)ccc1[N+](=O)[O-],n,n,n,n,x,x
CCOc1ccc(Br)cc1C1C(C(=O)OC)=C(N)Oc2cc(N(C)C)ccc21 (stereo unspecified),n,n,n,100,n,n
CCN(CC)CCc1c(C)[nH]c(C(=O)OCc2ccccc2)c1C,n,n,n,100.1,n,n
Cc1cnc(C(=O)N2CCCC(C(=O)c3ccc(Cl)cc3C)C2)cn1 (stereo unspecified),n,n,n,n,x,x
C=CCN(c1ccc(C(=O)Nc2ccc(C)c(C)c2)cc1)S(C)(=O)=O,n,n,n,54.7,n,n
NCCCCCc1nnc(SCc2ccccc2Cl)o1,n,n,n,99,n,n
CSc1ncc(CN2CCN(C3CCCCC3)C(CCO)C2)cn1 (stereo unspecified),n,n,n,n,x,x
CCC(C)NC(=O)CN1C(=O)NC2(CCc3ccccc3C2)C1=O (stereo unspecified),n,n,n,n,x,x
O=C(NC1CC1)C1=C[C@H](c2csc3ccccc23)C[C@H](OCCCCO)O1,n,n,n,84.8,x,x
COC(=O)C1=CN(c2ccc(OC)cc2)C=C(C(=O)OC)C1c1ccc(C)c([N+](=O)[O-])c1,n,n,n,99,n,n
Cc1cc(C(=O)OCC(=O)Nc2cccnc2Cl)c2ccccc2n1,n,n,n,n,x,x
CN1C2C=C(N(CCc3ccccc3)C(=O)c3ccc(Cl)cc3)CC1CC2 (stereo unspecified),n,n,n,n,x,x
COc1ccc(Br)cc1C(=O)Nc1ccc(C(=O)NCC(C)C)cc1,n,n,n,n,x,x
SMILES,TNAP act hiacc,TNAP inh no acc,TNAP inh hi DEA,Lmaj promast,HCT116 bCat-KO,HCT116 PTEN-null
COc1cc(C=C(C(C)=O)C(C)=O)ccc1O,n,n,n,63,n,n
O=C(Nc1ccc(Cl)cc1)N(Cc1cccnc1)Cc1ccco1,n,n,n,92,n,n
CCOCCCNc1ncnc2c1[nH]c1ccccc12,n,n,n,n,n,n
Cc1ccc(CSc2nc3ccccc3cc2C=O)cc1,n,n,n,96,n,n
CCOC(=O)c1[nH]cnc1N=Nc1c(O)ccc2ccccc12,n,n,n,n,n,n
CCCNC1=C(N(C(C)=O)c2cccc(F)c2)C(=O)c2ccccc2C1=O,n,n,n,99,1.0,0.8
CCC(C)NC(=O)COC(=O)c1oc2ccccc2c1CSc1ccc(Cl)cc1 (stereo unspecified),n,n,n,n,n,n
c1ccc(-n2ncc3c(N4CCN(CCOc5cccc6ccccc56)CC4)ncnc32)cc1,n,n,n,99,n,n
Cc1ccc(C)c(NS(=O)(=O)c2cc(C(=O)NCc3ccco3)ccc2C)c1,n,n,n,100,n,n
